ChEMBL document CHEMBL4689842, “EUbOPEN Chemogenomics Library wave 1” (2021)
Where “and” joins values, the source holds several entries; their conditions need not be identical. Equal entries are not always repeated.

Tested on: U2OS
Assay: Multiplex assay against U2OS
Format: toxicity, cell-based
Settings: human
Summary of the method: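 Cells were classed with CellPathfinder machine-learning gating, first as Hoechst high-intensity objects or normal cells, then (normal cells) as healthy, pyknosed or fragmented nuclei, and finally (pyknosed cells) as mitotic or apoptotic. Staining of live cells at seeding used Hoechst33342, BioTracker Green Microtubule Cytoskeleton Dye, MitoTracker Red and Annexin V Alexa Fluor 680, with imaging on a CQ1 microscope at 37°C and 5% CO2 after compound addition. Tubulin, mitochondrial-mass and membrane-permeability phenotypes are per cents of healthy-nucleus cells.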

[1] = 12 h, 1 µM, compound concentration 1 uM, replicate 1
[2] = 12 h, 1 µM, compound concentration 1 uM, replicate 2
[3] = 24 h, 1 µM, compound concentration 1 uM, replicate 1
[4] = 24 h, 1 µM, compound concentration 1 uM, replicate 2
[5] = 12 h, 10 µM, compound concentration 10 uM, replicate 1
[6] = 12 h, 10 µM, compound concentration 10 uM, replicate 2
[7] = 24 h, 10 µM, compound concentration 10 uM, replicate 1
[8] = 24 h, 10 µM, compound concentration 10 uM, replicate 2
[9] = 48 h, 1 µM, compound concentration 1 uM, replicate 1
[10] = 48 h, 1 µM, compound concentration 1 uM, replicate 2
[11] = 48 h, 10 µM, compound concentration 10 uM, replicate 1
[12] = 48 h, 10 µM, compound concentration 10 uM, replicate 2

## CN1CCN(Cc2cc(NC(=O)c3ccc4c(c3)CN(c3ccccc3)CC4)cc(C(F)(F)F)c2)CC1
[1]
  Population Apoptotic (%): 35% and 75%
  Population Healthy Nuclei (%): 63% and 89%
  Population Hoechst High Intensity Objects (%): 2%
  Population Membrane Permeable-Phenotype (%): 28% and 46%
  Population Mitotic Cells (%): 64% and 25%
  Population Normal (%): 97%
  Population Tubulin-Different-Phenotype (%): 98% and 42%
  Total Cell Count: 228 and 171
[2]
  Population Fragmented Nuclei (%): 28% and 15%
  Population Healthy Nuclei (%): 52% and 80%
  Population Hoechst High Intensity Objects (%): 5% and 15%
  Population Membrane Permeable-Phenotype (%): 47% and 37%
  Population Mitotic Cells (%): 65% and 100%
  Population Normal (%): 94% and 84%
  Population Pyknosed Nuclei (%): 19%
  Population Tubulin-Different-Phenotype (%): 100% and 48%
  Total Cell Count: 128 and 83
[3]
  Population Apoptotic (%): 39% and 22%
  Population Fragmented Nuclei (%): 14% and 7%
  Population Healthy Nuclei (%): 46% and 88%
  Population Hoechst High Intensity Objects (%): 10% and 3%
  Population Membrane Permeable-Phenotype (%): 33% and 28%
  Population Mitotic Cells (%): 60% and 77%
  Population Normal (%): 89% and 96%
  Total Cell Count: 255 and 239
[4]
  Population Fragmented Nuclei (%): 19% and 9%
  Population Healthy Nuclei (%): 45% and 80%
  Population Hoechst High Intensity Objects (%): 13% and 11%
  Population Membrane Permeable-Phenotype (%): 36% and 35%
  Population Mitotic Cells (%): 44% and 87%
  Population Normal (%): 86% and 88%
  Total Cell Count: 144 and 92

## CNC(=O)Nc1ccc2c(c1)[C@@]1(CC2)OC(=O)N(CC(=O)N(Cc2ccc(F)cc2)[C@@H](C)C(F)(F)F)C1=O [A-486]
[1]
  Population Apoptotic (%): 47%
  Population Fragmented Nuclei (%): 4%
  Population Healthy Nuclei (%): 81%
  Population Hoechst High Intensity Objects (%): 4%
  Population Membrane Permeable-Phenotype (%): 63%
  Population Mitochondria Different-Phenotype (%): 11%
  Population Mitotic Cells (%): 52%
  Population Normal (%): 95%
  Population Pyknosed Nuclei (%): 14%
  Population Tubulin-Different-Phenotype (%): 57%
  Total Cell Count: 248
[2]
  Population Apoptotic (%): 75%
  Population Fragmented Nuclei (%): 7%
  Population Healthy Nuclei (%): 88%
  Population Hoechst High Intensity Objects (%): 11%
  Population Membrane Permeable-Phenotype (%): 59%
  Population Mitochondria Different-Phenotype (%): 19%
  Population Mitotic Cells (%): 25%
  Population Normal (%): 88%
  Population Pyknosed Nuclei (%): 4%
  Population Tubulin-Different-Phenotype (%): 60%
  Total Cell Count: 105
[5]
  Population Apoptotic (%): 27%
  Population Fragmented Nuclei (%): 3%
  Population Healthy Nuclei (%): 85%
  Population Hoechst High Intensity Objects (%): 1%
  Population Membrane Permeable-Phenotype (%): 9%
  Population Mitochondria Different-Phenotype (%): 19%
  Population Mitotic Cells (%): 72%
  Population Normal (%): 99%
  Population Pyknosed Nuclei (%): 11%
  Population Tubulin-Different-Phenotype (%): 12%
  Total Cell Count: 201
[6]
  Population Apoptotic (%): 33%
  Population Fragmented Nuclei (%): 6%
  Population Healthy Nuclei (%): 83%
  Population Hoechst High Intensity Objects (%): 11%
  Population Membrane Permeable-Phenotype (%): 21%
  Population Mitochondria Different-Phenotype (%): 26%
  Population Mitotic Cells (%): 66%
  Population Normal (%): 88%
  Population Pyknosed Nuclei (%): 10%
  Population Tubulin-Different-Phenotype (%): 28%
  Total Cell Count: 102
[3]
  Population Apoptotic (%): 33%
  Population Fragmented Nuclei (%): 3%
  Population Healthy Nuclei (%): 89%
  Population Hoechst High Intensity Objects (%): 4%
  Population Membrane Permeable-Phenotype (%): 45%
  Population Mitochondria Different-Phenotype (%): 14%
  Population Mitotic Cells (%): 66%
  Population Normal (%): 95%
  Population Pyknosed Nuclei (%): 6%
  Population Tubulin-Different-Phenotype (%): 30%
  Total Cell Count: 329
[4]
  Population Apoptotic (%): 75%
  Population Fragmented Nuclei (%): 7%
  Population Healthy Nuclei (%): 88%
  Population Hoechst High Intensity Objects (%): 7%
  Population Membrane Permeable-Phenotype (%): 44%
  Population Mitochondria Different-Phenotype (%): 18%
  Population Mitotic Cells (%): 25%
  Population Normal (%): 92%
  Population Pyknosed Nuclei (%): 3%
  Population Tubulin-Different-Phenotype (%): 27%
  Total Cell Count: 115
[7]
  Population Apoptotic (%): 46%
  Population Fragmented Nuclei (%): 2%
  Population Healthy Nuclei (%): 92%
  Population Hoechst High Intensity Objects (%): 0%
  Population Membrane Permeable-Phenotype (%): 5%
  Population Mitochondria Different-Phenotype (%): 14%
  Population Mitotic Cells (%): 53%
  Population Normal (%): 99%
  Population Pyknosed Nuclei (%): 5%
  Population Tubulin-Different-Phenotype (%): 17%
  Total Cell Count: 277
[8]
  Population Apoptotic (%): 40%
  Population Fragmented Nuclei (%): 5%
  Population Healthy Nuclei (%): 90%
  Population Hoechst High Intensity Objects (%): 9%
  Population Membrane Permeable-Phenotype (%): 14%
  Population Mitochondria Different-Phenotype (%): 33%
  Population Mitotic Cells (%): 60%
  Population Normal (%): 90%
  Population Pyknosed Nuclei (%): 4%
  Population Tubulin-Different-Phenotype (%): 37%
  Total Cell Count: 126

## CNC(=O)Nc1ccc(-c2nc(N3CC4CCC(C3)O4)c3cnn(C4CCC5(CC4)OCCO5)c3n2)cc1
[1]
  Population Apoptotic (%): 22%
  Population Fragmented Nuclei (%): 24%
  Population Healthy Nuclei (%): 59%
  Population Hoechst High Intensity Objects (%): 13%
  Population Membrane Permeable-Phenotype (%): 5%
  Population Mitochondria Different-Phenotype (%): 11%
  Population Mitotic Cells (%): 77%
  Population Normal (%): 86%
  Population Pyknosed Nuclei (%): 15%
  Population Tubulin-Different-Phenotype (%): 26%
  Total Cell Count: 90
[2]
  Population Apoptotic (%): 0%
  Population Fragmented Nuclei (%): 28%
  Population Healthy Nuclei (%): 55%
  Population Hoechst High Intensity Objects (%): 10%
  Population Mitochondria Different-Phenotype (%): 13%
  Population Mitotic Cells (%): 100%
  Population Normal (%): 89%
  Population Pyknosed Nuclei (%): 16%
  Population Tubulin-Different-Phenotype (%): 18%
  Total Cell Count: 54
[5]
  Population Apoptotic (%): 40%
  Population Fragmented Nuclei (%): 26%
  Population Healthy Nuclei (%): 31%
  Population Hoechst High Intensity Objects (%): 13%
  Population Membrane Permeable-Phenotype (%): 11%
  Population Mitochondria Different-Phenotype (%): 88%
  Population Mitotic Cells (%): 59%
  Population Normal (%): 87%
  Population Pyknosed Nuclei (%): 42%
  Population Tubulin-Different-Phenotype (%): 96%
  Total Cell Count: 66
[6]
  Population Apoptotic (%): 25%
  Population Fragmented Nuclei (%): 13%
  Population Healthy Nuclei (%): 54%
  Population Hoechst High Intensity Objects (%): 6%
  Population Membrane Permeable-Phenotype (%): 36%
  Population Mitochondria Different-Phenotype (%): 75%
  Population Mitotic Cells (%): 75%
  Population Normal (%): 93%
  Population Pyknosed Nuclei (%): 32%
  Total Cell Count: 107
[3]
  Population Apoptotic (%): 30%
  Population Fragmented Nuclei (%): 28%
  Population Healthy Nuclei (%): 52%
  Population Hoechst High Intensity Objects (%): 19%
  Population Membrane Permeable-Phenotype (%): 0%
  Population Mitochondria Different-Phenotype (%): 14%
  Population Mitotic Cells (%): 70%
  Population Normal (%): 80%
  Population Pyknosed Nuclei (%): 18%
  Population Tubulin-Different-Phenotype (%): 14%
  Total Cell Count: 98
[4]
  Population Apoptotic (%): 25%
  Population Fragmented Nuclei (%): 19%
  Population Healthy Nuclei (%): 64%
  Population Hoechst High Intensity Objects (%): 18%
  Population Membrane Permeable-Phenotype (%): 8%
  Population Mitochondria Different-Phenotype (%): 6%
  Population Mitotic Cells (%): 75%
  Population Normal (%): 81%
  Population Pyknosed Nuclei (%): 16%
  Population Tubulin-Different-Phenotype (%): 23%
  Total Cell Count: 55
[7]
  Population Apoptotic (%): 51%
  Population Fragmented Nuclei (%): 25%
  Population Healthy Nuclei (%): 35%
  Population Hoechst High Intensity Objects (%): 10%
  Population Membrane Permeable-Phenotype (%): 10%
  Population Mitochondria Different-Phenotype (%): 89%
  Population Mitotic Cells (%): 48%
  Population Normal (%): 90%
  Population Pyknosed Nuclei (%): 38%
  Population Tubulin-Different-Phenotype (%): 93%
  Total Cell Count: 66
[8]
  Population Apoptotic (%): 41%
  Population Fragmented Nuclei (%): 8%
  Population Healthy Nuclei (%): 42%
  Population Hoechst High Intensity Objects (%): 6%
  Population Membrane Permeable-Phenotype (%): 44%
  Population Mitochondria Different-Phenotype (%): 84%
  Population Mitotic Cells (%): 58%
  Population Normal (%): 93%
  Population Pyknosed Nuclei (%): 49%
  Population Tubulin-Different-Phenotype (%): 96%
  Total Cell Count: 90
[9]
  Population Apoptotic (%): 50%
  Population Fragmented Nuclei (%): 39%
  Population Healthy Nuclei (%): 49%
  Population Hoechst High Intensity Objects (%): 18%
  Population Membrane Permeable-Phenotype (%): 3%
  Population Mitochondria Different-Phenotype (%): 7%
  Population Mitotic Cells (%): 50%
  Population Normal (%): 81%
  Population Pyknosed Nuclei (%): 11%
  Population Tubulin-Different-Phenotype (%): 19%
  Total Cell Count: 93
[10]
  Population Apoptotic (%): 36%
  Population Fragmented Nuclei (%): 14%
  Population Healthy Nuclei (%): 55%
  Population Hoechst High Intensity Objects (%): 14%
  Population Membrane Permeable-Phenotype (%): 5%
  Population Mitochondria Different-Phenotype (%): 14%
  Population Mitotic Cells (%): 63%
  Population Normal (%): 85%
  Population Pyknosed Nuclei (%): 30%
  Population Tubulin-Different-Phenotype (%): 37%
  Total Cell Count: 56
[11]
  Population Apoptotic (%): 64%
  Population Fragmented Nuclei (%): 29%
  Population Healthy Nuclei (%): 23%
  Population Hoechst High Intensity Objects (%): 12%
  Population Membrane Permeable-Phenotype (%): 26%
  Population Mitochondria Different-Phenotype (%): 94%
  Population Mitotic Cells (%): 35%
  Population Normal (%): 87%
  Population Pyknosed Nuclei (%): 47%
  Population Tubulin-Different-Phenotype (%): 94%
  Total Cell Count: 65
[12]
  Population Apoptotic (%): 43%
  Population Fragmented Nuclei (%): 11%
  Population Healthy Nuclei (%): 29%
  Population Hoechst High Intensity Objects (%): 16%
  Population Membrane Permeable-Phenotype (%): 40%
  Population Mitochondria Different-Phenotype (%): 80%
  Population Mitotic Cells (%): 56%
  Population Normal (%): 83%
  Population Pyknosed Nuclei (%): 58%
  Population Tubulin-Different-Phenotype (%): 93%
  Total Cell Count: 74
